# High-throughput results from PubChem.
# CRFBP-R2 agonist: agonists of human CRF-binding protein/CRF-R2 receptor complex; HEK293 CRF-R2/CRF-BP, calcium dye fluorescence (FLIPR); percent of saturating CRF peptide response; activation, % at 13.2 µM; hit rate 0.46% among 350,000; AID 588473;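 active = activation of at least 50%, plus an integration ratio under a set limit after plate pattern correction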;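 also: plate controls were neutral control wells without compound for no effect and CRF at EC100 for full effect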
# zfTRPN1 agonist: zebrafish TRPN1 (NompC) channel agonism | activation, % at 3 µM | HEK293 zebrafish TRPN1-YFP, Fluo-8 calcium fluorescence; 100% = response to 87 µM carbachol | hit rate 0.18% among 220,000;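 active = activation above its plate's cutoff, the mean activation of test wells on that plate plus 3 SD, cut at about 19% in these data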;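 also: 0% = DMSO alone and 100% = 87 µM carbachol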
#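 Control set: carbachol 87 µM as high control, DMSO as low control; system: HEK293 stable line with zebrafish TRPN1-YFP; read-out: % activation versus carbachol response; detection: intracellular calcium fluorescence with Fluo-8; doses: single test compound dose, 3 µM nominal, 0.3% DMSO; schedule: dye 1 h 37 °C plus 30 min RT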
# TRPML3 ag: activates the human TRPML3 channel; Q8TDD5; HEK293 TRPML3-YFP, Fluo-8 calcium fluorescence; 100% = the carbachol control signal; activation, % at 3 µM; hit rate 0.29% among 220,000; AID 1448;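 active = activation above its plate's cutoff, the mean activation of the plate's test wells plus 3 SD, cut at about 12% in these data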;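 also: 0% = DMSO only wells and 100% = carbachol wells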
# Target sequence (Q8TDD5 whole entry, looked up): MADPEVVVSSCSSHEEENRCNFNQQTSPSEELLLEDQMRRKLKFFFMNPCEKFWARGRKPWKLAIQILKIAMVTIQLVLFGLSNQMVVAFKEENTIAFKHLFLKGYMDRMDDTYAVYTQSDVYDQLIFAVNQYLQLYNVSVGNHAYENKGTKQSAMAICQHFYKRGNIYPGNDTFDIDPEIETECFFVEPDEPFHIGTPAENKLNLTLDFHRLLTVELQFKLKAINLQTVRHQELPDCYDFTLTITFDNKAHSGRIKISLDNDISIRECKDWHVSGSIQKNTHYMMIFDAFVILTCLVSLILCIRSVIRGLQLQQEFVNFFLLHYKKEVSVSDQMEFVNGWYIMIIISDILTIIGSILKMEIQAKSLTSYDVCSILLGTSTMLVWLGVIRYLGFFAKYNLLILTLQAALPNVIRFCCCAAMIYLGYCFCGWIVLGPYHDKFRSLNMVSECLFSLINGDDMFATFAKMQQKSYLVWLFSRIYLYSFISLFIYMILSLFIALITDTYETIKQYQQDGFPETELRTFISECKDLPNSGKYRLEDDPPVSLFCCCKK
#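 Test system: HEK293 cells stably carrying human TRPML3-YFP; Doses: single dose, 3 µM final nominal compound, 0.3% DMSO final; Schedule: dye loading 1 h 37 °C then 30 min ambient, 125 s read; Technique: Fluo-8 calcium fluorescence; Benchmarks: high control carbachol 87 µM, low control DMSO.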
# CRFR2-BP antag: antagonists of CRF-binding protein/CRF-R2 receptor complex | HEK293 CRF-R2/CRF-BP, CRF-induced calcium fluorescence | inhibition, % at 11.8 µM | hit rate 0.59% among 350,000 | AID 588475;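 active = inhibition of the ligand-induced calcium signal above about 50% at the single tested concentration, limit read from the data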
# Numbers without * were called inactive; x = no result given. Hits are enriched below; roughly 1.2% of the tested compounds scored in any of these assays.
SMILES,CRFBP-R2 agonist,zfTRPN1 agonist,TRPML3 ag,CRFR2-BP antag
COc1cc(OC)cc(C(=O)NCC(=O)OCc2cc(=O)oc3cc(OC)ccc23)c1,-1,0,0,105*
COc1ccc(C(CC(=O)NCc2ccco2)c2ccc(F)cc2)cc1 (stereo not given),-1,-1,0,-3
COc1ccc2c(c1)C(C)=CC(C)(C)N2S(=O)(=O)c1ccc(C)cc1,-2,-2,5,19
Cc1sc2ncnc(Sc3ccccc3C(=O)Nc3ccc(C#N)cc3)c2c1C,-4,0,1,61*
CCOc1ccc(C2C(C#N)=C(N)N(N(C)C)C3=C2C(=O)CC(C)(C)C3)cc1 (stereo not given),0,x,x,5
COC(=O)c1[nH]c2cc(C)ccc2c1NC(=O)CN1CCCc2ccccc21,1,0,1,1
CC(=O)NC(Cc1ccc(C(C)C)cc1)C(=O)NC1CCN(C(=O)c2cccc(C)c2)CC1 (stereo not given),1,0,1,53*
O=C(CC1CCCCC1)c1c(O)c2ccccc2oc1=O,70*,1,0,37
Cc1nn(-c2ccc(F)cc2)c2sc(C(=O)N3CCCCCC3)cc12,0,0,0,-29
c1ccc(-c2cc3nccc(-c4ccccn4)n3n2)cc1,-2,-1,0,60*
N#CC1=C(N)OC2=C(CC/C2=C\c2ccccc2Cl)C1c1ccccc1Cl (stereo not given),91*,0,0,-86
Cc1ccnc(NC(=O)c2cccc(OC(F)F)c2)n1,-2,x,x,13
Nc1ccc2c(c1)C(=NO)c1ccccc1-2,-3,x,x,96*
O=[N+]([O-])c1cc(/C=N/N/C(=N/c2ccccn2)c2ccccn2)ccc1O,66*,-1,0,64*
CCNc1nc(NCC)nc(ON=C(C)C)n1,x,1,2,x
CN(C)c1ncnc2c1NC1=C(S2)C(=NCCCC(=O)O)CC(C)(C)C1,4,0,1,52*
O=C(Nc1nnc(S(=O)(=O)N2CCCCC2)s1)c1ccc(Cl)cc1,13,x,x,71*
O=S(=O)(CCNCCc1ccccc1)NC1CCCCC1,5,x,x,-50
COc1ccc(OCCN2C(=O)c3ccccc3C2=O)cc1,0,1,0,-2
CCCCN(C1CCS(=O)(=O)C1)S(=O)(=O)c1ccc(OC)c(OC)c1 (stereo not given),0,x,x,-17
CCCCc1nnc(NC(=O)CCS(=O)(=O)c2ccc(C)cc2)s1,0,x,x,2
Cc1cccc2c(CCNC(=O)c3ccc([N+](=O)[O-])cc3)c[nH]c12,-5,-2,0,57*
COc1ccc(S(=O)(=O)N2CCCCC2)cc1NC(=O)C1CSC2(C)CCC(=O)N12 (stereo not given),-1,x,x,-1
CN(CC(=O)Nc1ccccc1Cl)C(=O)c1cccc(S(=O)(=O)N2CCN(c3ccc(F)cc3)CC2)c1,5,x,x,5
Cc1ccc(NC2=C(Cl)C(=O)c3ccccc3C2=O)cc1,-1,2,1,91*
SMILES,CRFBP-R2 agonist,zfTRPN1 agonist,TRPML3 ag,CRFR2-BP antag
O=C(O)C(c1ccccc1)C1(O)CCCC1 (stereo not given),1,0,1,97*
Cc1ccc(Cl)cc1NC(=S)N(Cc1ccco1)C(C)c1cccs1 (stereo not given),-1,-1,1,15
O=C(CNc1ccccc1)N/N=C/c1ccc([N+](=O)[O-])o1,-1,2,1,85*
CCN(CC(=O)NCc1cccs1)C(=O)/C=C/c1ccc(Cl)c(Cl)c1,-3,x,x,20
COC(=O)c1ccc(NC(=O)c2nc(S(=O)(=O)Cc3cccc(C)c3)ncc2Cl)cc1,-1,x,x,52*
COc1ccc(/C=C/C(=O)NCc2cn(C)nc2C)cc1COc1ccc(Cl)cc1Br,9,0,0,92*
C[C@@]12C(=O)N(Cc3ccc(F)cc3)CC(=O)N1[C@H]1c3cc(Cl)ccc3OC[C@@H]1[C@@H]2c1ccccc1,5,x,x,-17
C=C1C(=O)C=C2CN(C(=O)c3ccccc3)[C@@](Cc3ccc(F)cc3)(C(=O)OC)[C@@H]12,31,37*,5,-81
Cc1ccc(N2CC(C(=O)NC3CCC(C)CC3)CC2=O)cc1 (stereo not given),1,x,x,67*
CC(OC(=O)/C(C#N)=C/c1ccc(N(C)C)cc1)C(=O)N(C)Cc1ccccc1 (stereo not given),63*,x,x,-61
CCCN1Cc2cccc(C(=O)Nc3ccc(C)cc3)c2C1=O,0,0,1,-3
CC1CC2(CCCC2)N(C(=O)N(C)C)c2ccc(F)cc21 (stereo not given),0,x,x,-3
CCN1C(=O)/C(=C/c2ccc(OCc3ccc(C(=O)O)cc3)c(Cl)c2)NC1=S,11,x,x,-5
O=C(NC(Cc1ccccc1)c1nc2ccccc2[nH]1)c1cccc([N+](=O)[O-])c1 (stereo not given),-2,0,0,12
O=C(Nc1nc2c(F)cc(F)cc2s1)c1ccco1,0,x,x,-12
O=[N+]([O-])c1cc([N+](=O)[O-])c2oc(-c3ccccc3)c(Br)c2c1O,4,x,x,57*
CCOC(=O)c1cnc(SC)nc1NCCOC,0,0,1,8
N#CC(C#N)=C(Nc1ccc(F)cc1)SCc1cccc(F)c1,105*,25*,21*,94*
O=C(Oc1c(Br)cc([N+](=O)[O-])cc1Br)c1cccnc1,21,1,1,68*
CN(C)c1ccc(/C=C(/C#N)C(=O)Nc2nc3c(s2)CCN(Cc2ccccc2)C3)cc1,158*,x,x,-88
O=C(O)CCCNC(=O)/C(=C\c1ccccc1F)NC(=O)c1ccccc1,1,1,1,-4
Cc1ccccc1Nc1nc(N)nc(COC(=O)c2cccc(S(=O)(=O)N(C)c3ccccc3)c2)n1,-4,0,1,51*
CC(C(=O)NCC1CCCO1)c1ccc([N+](=O)[O-])cc1 (stereo not given),1,0,0,6
CC1CCCCC12NC(=O)N(CC(=O)N(C)Cc1nc3ccccc3c(=O)[nH]1)C2=O (stereo not given),-1,x,x,-2
CCOc1ccc(N=Cc2ccc([N+](=O)[O-])cc2)c(O)c1,21,x,x,-13
SMILES,CRFBP-R2 agonist,zfTRPN1 agonist,TRPML3 ag,CRFR2-BP antag
COc1ccc(NC(=O)/C(C#N)=C/c2ccc(Br)o2)cc1,1,1,0,-18
O=c1[nH]c(C(Cl)Cl)nc2sc3c(c12)CCN(Cc1ccccc1)C3,56*,0,0,5
CCCCCCc1cc2cc(C(=O)NC)c(=N)oc2cc1O,286*,3,2,-306
C/C(=N\NC(=O)c1ccccc1)c1c(C)[nH]n(-c2ccccc2)c1=O,-1,x,x,0
CC12CCC(C(=O)Nc3cccc(NC(=O)C45CCC(C)(C(=O)O4)C5(C)C)n3)(OC1=O)C2(C)C,3,2,1,-4
N#C/C(=C/c1ccc(-c2ccc([N+](=O)[O-])cc2)o1)c1nnc(N2CCOCC2)n1-c1ccccc1,176*,x,x,-164
CC(C)(C)c1ccc(C(=O)NC(=S)NNC(=O)c2cccs2)cc1,290*,19*,5,-240
NC(=O)COc1ccc2cc(-c3ccc(F)cc3)c(=O)oc2c1,1,x,x,1
COc1cccc(/C=C2\SC(=S)N(NS(=O)(=O)c3ccccc3)C2=O)c1OC,0,x,x,63*
CC(C)NS(=O)(=O)c1ccc(Oc2ncc(C(F)(F)F)cc2Cl)cc1,6,2,1,-25
